The target of data set [1] is T1, Ubiquitin carboxyl-terminal hydrolase isozyme L3 (Homo sapiens, UniProt P15374).
T1 sequence (P15374 whole entry): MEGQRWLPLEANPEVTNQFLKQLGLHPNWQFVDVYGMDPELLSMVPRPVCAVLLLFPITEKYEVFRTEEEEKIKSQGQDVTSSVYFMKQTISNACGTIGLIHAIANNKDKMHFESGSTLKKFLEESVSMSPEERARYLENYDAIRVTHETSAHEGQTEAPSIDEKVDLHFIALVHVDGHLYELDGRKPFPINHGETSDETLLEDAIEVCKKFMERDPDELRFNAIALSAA
Briefly: Inhibition of GST-tagged recombinant UCHL3 (unknown origin) using Ub-Lys-TAMRA as substrate incubated for 30 mins by fluorescence polarization assay. Summed up: (§1)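 Recombinant DUB (UCHL1 or UCHL3 at 5 nM) preincubated 30 min RT with 8-point compound dilutions in Tris pH 7.5/NaCl or Tris pH 7.5 buffer with Tween-20, BSA and 5 mM BME. Ub-Lys-TAMRA (50 nM) added; fluorescence polarization (Ex 540/Em 590 nm) read at once and after 2 h RT. Triplicate; four-parameter IC50.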
For orientation: In fluorescence polarisation assays a small probe gives low polarisation when free and higher when bound to something large.

The target in data set [2] is Ubiquitin carboxyl-terminal hydrolase isozyme L1 (Homo sapiens) (UniProt P09936). Briefly: Inhibition of GST-tagged recombinant UCHL1 (unknown origin) using Ub-Lys-TAMRA as substrate at 1 uM incubated for 30 mins by fluorescence polarization assay. A digest of the protocol: as §1
The target in data set [3] is T2, Ubiquitin carboxyl-terminal hydrolase isozyme L3 (Homo sapiens) (UniProt P15374).
T2 sequence (whole entry): T1 sequence (P15374 whole entry)
Briefly: Inhibition of UCHL3 in human HEK293 cells using HA-Ub-VME as substrate at 0.1 to 10 uM incubated for 1 hr by immunoblotting analysis. In kind it is cell-based. Particulars: dose 0.1-10 µM. A digest of the protocol: (§2)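 Near-confluent HEK293 cells treated with compound in medium for 1 h at 37 °C, lysed in Tris/NP-40/CHAPS buffer with benzonase. Lysate (20 µg) reacted with HA-Ahx-Ahx-Ub-VME (0.5 µg) 15 min at room temperature, boiled 5 min at 95 °C in SDS loading buffer with BME, SDS-PAGE and immunoblot.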
Background: In western blotting, separated proteins are transferred to a membrane and probed.

Data set [4] addresses Ubiquitin carboxyl-terminal hydrolase isozyme L1 (Homo sapiens) (UniProt P09936). Briefly: Binding affinity to GST-tagged recombinant UCHL1 (unknown origin) assessed as covalent adduct formation at 13 uM incubated for 1 hr by LC-ESI-MS analysis.
The target in data set [5] is T3, Ubiquitin carboxyl-terminal hydrolase BAP1 (Homo sapiens) (UniProt Q92560).
T3 sequence (whole entry): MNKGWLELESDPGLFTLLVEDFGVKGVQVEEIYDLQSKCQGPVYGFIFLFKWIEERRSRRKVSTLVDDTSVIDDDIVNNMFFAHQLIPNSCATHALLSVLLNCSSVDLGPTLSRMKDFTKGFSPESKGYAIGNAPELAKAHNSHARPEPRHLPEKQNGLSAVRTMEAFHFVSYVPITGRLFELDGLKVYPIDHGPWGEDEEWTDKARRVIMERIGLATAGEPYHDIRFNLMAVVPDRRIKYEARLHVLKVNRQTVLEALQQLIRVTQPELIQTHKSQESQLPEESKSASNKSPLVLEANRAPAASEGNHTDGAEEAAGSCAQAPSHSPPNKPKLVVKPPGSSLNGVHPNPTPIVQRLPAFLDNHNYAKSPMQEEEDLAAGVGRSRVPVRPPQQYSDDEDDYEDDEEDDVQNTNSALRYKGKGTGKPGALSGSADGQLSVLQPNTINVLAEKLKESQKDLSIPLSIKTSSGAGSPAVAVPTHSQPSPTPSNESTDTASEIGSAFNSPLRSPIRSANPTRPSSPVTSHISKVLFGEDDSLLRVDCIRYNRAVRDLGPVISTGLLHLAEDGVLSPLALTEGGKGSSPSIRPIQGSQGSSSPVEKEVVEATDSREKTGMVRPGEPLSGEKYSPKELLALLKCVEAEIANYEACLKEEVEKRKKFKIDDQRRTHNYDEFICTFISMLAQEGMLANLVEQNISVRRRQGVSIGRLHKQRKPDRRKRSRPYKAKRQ
Briefly: Inhibition of BAP1 in human HEK293 cells using HA-Ub-VME as substrate at 0.1 to 10 uM incubated for 1 hr by immunoblotting analysis. The settings on record: dose 0.1-10 µM. In kind it is cell-based. Summed up: as §2

The target of data set [6] is T4, Ubiquitin carboxyl-terminal hydrolase isozyme L1 (Homo sapiens, UniProt P09936).
T4 sequence (P09936 whole entry): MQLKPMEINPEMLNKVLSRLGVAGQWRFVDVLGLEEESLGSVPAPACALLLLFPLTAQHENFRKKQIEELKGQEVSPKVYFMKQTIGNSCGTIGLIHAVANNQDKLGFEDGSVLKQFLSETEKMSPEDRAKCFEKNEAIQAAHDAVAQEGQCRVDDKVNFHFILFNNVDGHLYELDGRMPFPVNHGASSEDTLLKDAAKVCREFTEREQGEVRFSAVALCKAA
Briefly: Inhibition of FLAG-tagged UCHL1 (unknown origin) expressed in CAL-51 cells using HA-Ub-VME as substrate incubated for 30 mins by HTRF assay. The class given is cell-based. Summed up:
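Cal51 cells stably expressing FLAG-UCHL1, plated overnight, exposed to compound 1 h at 37 °C. Washed, lysed 30 min on ice in Tris/NaCl/NP-40/CHAPS/MgCl2/BME buffer. Lysate mixed with HA-Ub-VME (100 nM) 30 min RT; anti-FLAG cryptate and anti-HA-XL added, overnight at 4 °C. HTRF Delta F read; IC50 by four-parameter fit, two biological triplicates.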
A general note: Time-resolved FRET reads energy transfer from a long-lived donor to a nearby acceptor.

For data set [7], the target named is T5, Ubiquitin carboxyl-terminal hydrolase 30 (Homo sapiens) (UniProt Q70CQ3).
T5 sequence (whole entry): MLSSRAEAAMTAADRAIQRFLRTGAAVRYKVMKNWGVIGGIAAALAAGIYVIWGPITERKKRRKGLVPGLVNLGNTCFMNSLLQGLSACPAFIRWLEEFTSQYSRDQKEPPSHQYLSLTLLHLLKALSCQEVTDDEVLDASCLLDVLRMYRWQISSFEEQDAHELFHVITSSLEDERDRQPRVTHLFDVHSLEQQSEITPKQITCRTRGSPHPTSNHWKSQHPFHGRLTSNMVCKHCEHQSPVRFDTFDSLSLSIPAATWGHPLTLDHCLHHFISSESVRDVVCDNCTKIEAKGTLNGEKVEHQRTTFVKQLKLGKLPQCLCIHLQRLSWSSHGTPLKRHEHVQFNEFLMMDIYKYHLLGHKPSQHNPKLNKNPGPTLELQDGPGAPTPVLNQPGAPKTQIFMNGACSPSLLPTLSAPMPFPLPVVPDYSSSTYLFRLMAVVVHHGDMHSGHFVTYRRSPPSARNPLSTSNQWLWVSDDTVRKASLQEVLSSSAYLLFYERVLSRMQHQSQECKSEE
Briefly: Inhibition of GST-tagged recombinant USP30 (unknown origin) using Ub-Lys-TAMRA as substrate at 1 uM incubated for 30 mins by fluorescence polarization assay.

Data set [8] addresses Ubiquitin carboxyl-terminal hydrolase isozyme L1 (Homo sapiens) (UniProt P09936). Briefly: Inhibition of UCHL1 in human HEK293 cells using HA-Ub-VME as substrate at 0.1 to 10 uM incubated for 1 hr by immunoblotting analysis. The settings on record: dose 0.1-10 µM. In kind it is cell-based. A digest of the protocol:
as §2

The nature of data set [9]: Cytotoxicity against human HEK293 cells assessed as reduction in cell growth incubated for 72 hrs by live-cell time-lapse imaging. The class given is toxicity, cell-based. Summed up:
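HEK293 cells, 1,000 per well, seeded 24 h before exposure to 7 serial dilutions, in triplicate. Confluence imaged every 2 h for 72 h by IncuCyte live-cell time-lapse imaging. EC50 from four-parameter dose-response fit; mean ± SD of 12 technical replicates.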

Experimental findings from ChEMBL document CHEMBL5107948, “Activity-based protein profiling reveals deubiquitinase and aldehyde dehydrogenase targets of a cyanopyrrolidine probe” (RSC Med Chem, 2021) are described below.

The structures appear in SMILES notation. Active and inactive are the calls of the source. The calls are words filed in the database; no cut-off is given here.

Usually IC50 stands for the concentration needed to halve the response being measured. The EC50 is the concentration at which the effect is half-maximal.

For the compound `N#CN1CC[C@H](C(=O)Nc2ncc(-c3ccccc3)s2)C1`, the IC50 was greater than 10 µM in data set [1] and 550 nM in data set [6]. In addition, the inhibition entry in [2], in data set [3], in [5], in [7] and in data set [8] was “Active” throughout. Also, in data set [4], the result was Active. Besides, the EC50 at 72 h in data set [9] is 730 nM.
Turning to `C#Cc1ccc(-c2cnc(NC(=O)[C@H]3CCN(C#N)C3)s2)cc1`, the IC50 in [1] is greater than 10 µM; in [6], 830 nM. Besides, the inhibition result in data set [2], in data set [3], in [5], in data set [7] and in data set [8] was “Active” in each case. In addition, in data set [4], the outcome was Active. In [9], the EC50 at 72 h was 350 nM.
